According to ChEMBL document CHEMBL1165870, “Cytotoxicity of new alkylamino- and phenylamino-containing polyfluorinated derivatives of 1,4-naphthoquinone” (Eur J Med Chem, 2010):

What was measured:
Salmonella typhimurium [1] = assay: Suppression in H2O2-iduced mutagenesity in Salmonella Typhimurium TA102 assessed as 150 to 100 % suppression of revertant formation by Ames assay; conditions: Salmonella enterica
Salmonella typhimurium [2] = assay: Suppression in H2O2-iduced mutagenesity in Salmonella Typhimurium TA102 assessed as 100 to 50 % suppression of revertant formation by Ames assay; conditions: Salmonella enterica
Salmonella typhimurium [3] = assay: Suppression in mutagenesity in Salmonella Typhimurium TA102 assessed as 100 to 50% suppression of revertant formation by Ames assay; conditions: Salmonella enterica
RPMI-8226 = assay: Cytotoxicity against human RPMI8226 cells after 72 hrs by MTT assay; type: functional, cell-based; conditions: RPMI-8226, 72 h
[4] = Cytotoxicity against mouse PMF after 72 hrs by MTT assay
MCF7 = assay: Cytotoxicity against human MCF7 cells after 72 hrs by MTT assay; type: functional, cell-based; conditions: MCF7, 72 h
[5] = Cytotoxicity against mouse LMTK cells after 72 hrs by MTT assay; type: cell-based; conditions: L-M(TK-)
[6] = Growth inhibition of mouse PMF at 25 ug/ml after 72 hrs by MTT assay; conditions: mouse PMF cells, read-out: GI
Summary of the method: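 PMF cells (about 2000 per well) seeded and held 24 h at 37 °C in IMDM or RPMI 1640 under 5% CO2, then exposed to compound.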

Salmonella typhimurium [7] = assay: Suppression in mutagenesity in Salmonella Typhimurium TA102 assessed as 100 to 50% suppression of revertant formation at 50 ug/ml by Ames assay
[8] = Growth inhibition of mouse LMTK cells at 173 uM after 72 hrs by MTT assay; type: cell-based

SMILES | IC50 (Salmonella typhimurium [1]) [µM] | IC50 (Salmonella typhimurium [2]) [µM] | IC50 (Salmonella typhimurium [3]) [µM] | IC50 (RPMI-8226) [µM] | IC50 [4] [µM] | IC50 (MCF7) [µM] | IC50 [5] [µM] | inhibition at 72 h, 25 ug/ml [6] [%] | Activity (Salmonella typhimurium [7]) [%] | growth inhibition (GI) [8]
CC(C)(C)NC1=C(F)C(=O)c2c(F)c(F)c(F)c(F)c2C1=O | 1.4 | 6.9 | 12.2 | 3.5 | 3.1 | 2.5 | 6.3 | – | – | –
CCN(CC)C1=C(F)C(=O)c2c(F)c(F)c(F)c(F)c2C1=O | 0.86 | 2.7 | 18.5 | 6.9 | 28.2 | 4.1 | 62.7 | – | – | –
CCNC1=C(F)C(=O)c2c(F)c(F)c(F)c(F)c2C1=O | 0.094 | 1 | 0.69 | 2.4 | 30.9 | 8.6 | 11 | – | – | –
O=C1C(F)=C(Nc2ccccc2)C(=O)c2c(F)c(F)c(F)c(F)c21 | 0.089 | 0.15 | 0.59 | 2.4 | 7.4 | 2.4 | 11.8 | – | – | –
CC1=C(Nc2ccccc2)C(=O)c2c(F)c(F)c(F)c(F)c2C1=O | 0.75 | 21.8 | > 149 | 22.4 | – | 13.4 | 104 | 45 | 24 | –
CC1=C(SCCO)C(=O)c2c(F)c(F)c(F)c(F)c2C1=O | – | 0.44 | 0.81 | 14.8 | – | 173 | – | – | – | Not Active
